Results as given in ChEMBL document CHEMBL1144469, “Comprehensive analysis of the effects of ordinary nutrients on hepatitis C virus RNA replication in cell culture” (Antimicrob Agents Chemother, 2007).
Calls of active or inactive are those of the source. No cut-off for these calls is given here.

Tests used:
Hepatitis C virus [1] = test: Enhancement of HCV RNA replication in OR6 cells after 72 hrs by luciferase reporter assay; type: functional, organism-based; conditions: Hepacivirus hominis
In short: (§1)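 OR6 cells (HuH-7 carrying genome-length HCV-O genotype 1b RNA with a Renilla luciferase-NeoR fusion) are seeded in triplicate, 1.0–1.5 × 10^4 per well, and grown 24 h. Nutrients are then added for 72 h, or 24 h in the time course. Renilla luciferase is read from cell lysates and expressed as % of untreated cells. Liposoluble nutrients are carried in DMSO or ethanol at 0.1% final. EC50 is obtained by sigmoid regression.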

Hepatitis C virus [2] = test: Antiviral activity against HCV assessed as inhibition of HCV RNA replication in OR6 cells after 72 hrs by luciferase reporter assay; type: functional, organism-based, Hepacivirus hominis; conditions: OR6, 72 h; in short: as §1
Hepatitis C virus [3] = test: Antiviral activity against HCV assessed as suppression of HCV RNA replication in ORN/C-5B/KE/poly cells after 72 hrs by luciferase reporter assay; type: functional; conditions: Hepacivirus hominis
In short: (§2)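 Polyclonal HuH-7 lines carrying either genome-length (ORN/C-5B/KE/poly) or subgenomic (ORN/3-5B/KE/poly) HCV-O genotype 1b RNA with a Renilla luciferase reporter are kept in DMEM with 10% FBS and G418 300 μg/ml. They are treated as in the OR6 assay for 72 h. Renilla luciferase is then measured and expressed as % of untreated cells.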

[4] = Cytotoxicity against human OR6 cells after 72 hrs; type: cell-based; conditions: or6, 72 h
In short: (§3)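 For viability, OR6 cells are plated in triplicate and grown 24 h: 4.5–5 × 10^4 cells (72 h assay) or 1–1.5 × 10^4 cells (120 h assay). Nutrients are then applied for 72 or 120 h. Viable cells are counted by trypan blue exclusion and expressed as % of the untreated cell number.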

Hepatitis C virus [5] = test: Antiviral activity against HCV assessed as inhibition of HCV RNA replication in OR6 cells after 24 hrs by luciferase reporter assay; type: functional, organism-based; conditions: Hepacivirus hominis; in short: as §1
[6] = Cytotoxicity against human OR6 cells after 120 hrs; type: cell-based; conditions: or6, 120 h; in short: as §3
[7] = Cytotoxicity against human OR6 cells after 120 hrs by cell viability assay; type: cell-based; conditions: or6, 120 h; in short: as §3
Hepatitis C virus [8] = test: Antiviral activity against HCV assessed as suppression of HCV RNA replication in ORN/3-5B/KE/poly cells after 72 hrs by luciferase reporter assay; type: functional, organism-based; conditions: Hepacivirus hominis; in short: as §2
Hepatitis C virus [9] = test: Antiviral activity against HCV assessed as inhibition of HCV RNA replication in OR6 cells at 50 uM after 120 hrs by luciferase reporter assay; type: functional, Hepacivirus hominis; conditions: OR6, 120 h
In short: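 The time course uses OR6 cells (HuH-7, genome-length HCV genotype 1b RL reporter), 0.5 × 10^4 cells per well in triplicate, grown 24 h before exposure. Treatment runs 120 h at the stated 50 μM. Renilla luciferase activity in lysates is given as % of untreated control.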

Hepatitis C virus [10] = test: Enhancement of HCV RNA replication in ORN/C-5B/KE/poly cells after 72 hrs by luciferase reporter assay; type: functional, organism-based; conditions: Hepacivirus hominis; in short: as §2
Hepatitis C virus [11] = test: Enhancement of HCV RNA replication in ORN/3-5B/KE/poly cells after 72 hrs by luciferase reporter assay; type: functional, organism-based; conditions: Hepacivirus hominis; in short: as §2

EC50 (Hepatitis C virus [2])	Molecule	Activity (Hepatitis C virus [1])	Activity (Hepatitis C virus [3])	Activity [4]	Activity [6]	Activity [7]	Activity (Hepatitis C virus [8])	other results
	CC1=C(/C=C/C(C)=C/C=C/C(C)=C/CO)C(C)(C)CCC1	Active						
	O=C1O[C@H]([C@@H](O)CO)C(O)=C1O	Active						
	O=[Se](=O)(O)O	Active						
6.3 µM	CC1=C(/C=C/C(C)=C/C=C/C(C)=C/C=C/C=C(C)/C=C/C=C(C)/C=C/C2=C(C)CCCC2(C)C)C(C)(C)CCC1 [BETA CAROTENE]		Active	Non-toxic	Non-toxic	Non-toxic	Active	Activity (Hepatitis C virus [5]): Active
37 µM	CC/C=C\C/C=C\C/C=C\C/C=C\C/C=C\C/C=C\CCC(=O)O [DOCONEXENT]							
3.8 µM	C=C1CC[C@H](O)C/C1=C/C=C1\CCC[C@]2(C)[C@@H]([C@H](C)/C=C/[C@H](C)C(C)C)CC[C@@H]12 [ERGOCALCIFEROL]		Active	Non-toxic	Non-toxic	Non-toxic	Active	Activity (Hepatitis C virus [5]): Active
36.2 µM	CC/C=C\C/C=C\C/C=C\C/C=C\C/C=C\CCCC(=O)O [ICOSAPENT]							
20.2 µM	CCCCC/C=C\C/C=C\CCCCCCCC(=O)O [LINOLEIC ACID]		Active	Non-toxic	Non-toxic	Non-toxic	Active	inhibition at 50 µM (Hepatitis C virus [9]): 90%
	VITAMIN E	Active	Active					Activity (Hepatitis C virus [10]): Active; Activity (Hepatitis C virus [11]): inactive

Molecule	EC50 (Hepatitis C virus [2])	Activity (Hepatitis C virus [1])	Activity (Hepatitis C virus [3])	Activity [4]	Activity [6]	Activity [7]	Activity (Hepatitis C virus [8])	other results
CCCCC/C=C\C/C=C\C/C=C\C/C=C\CCCC(=O)O [ARACHIDONIC ACID]	22.1 µM							
